Test results taken from ChEMBL document CHEMBL2202981, “Synthesis and cytotoxicity evaluation of highly functionalized pyranochromenes and pyranopyrans” (Bioorg Med Chem Lett, 2012).

Key:
Assay type in all cases: functional, cell-based; call rule not given here
A549 = test: Cytotoxicity against human A549 cells by MTT assay
HeLa = test: Cytotoxicity against human HeLa cells by MTT assay
Summary of the method: (§1)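 MTT assay on four human tumour lines: A549 (alveolar adenocarcinoma epithelial), HeLa (cervical cancer), MDA-MB-231 and MCF7 (breast adenocarcinoma). Dose-response curves were plotted from absorbance data, and IC50 was calculated from them. Each value is the average of two independent experiments.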

MDA-MB-231 = test: Cytotoxicity against human MDA-MB-231 cells by MTT assay; summary of the method: as §1
MCF7 = test: Cytotoxicity against human MCF7 cells by MTT assay; summary of the method: as §1
[1] = Homo sapiens, HeLa, read-out: IC50
[2] = Homo sapiens, MDA-MB-231, read-out: IC50
[3] = Homo sapiens, MCF7, read-out: IC50
[4] = Homo sapiens, A549, read-out: IC50

| SMILES | IC50 (A549; a549) | IC50 (HeLa; hela) | IC50 (MDA-MB-231; mda-mb-231) | IC50 (MCF7; mcf7) | IC50 (HeLa; [1]) | IC50 (MDA-MB-231; [2]) | IC50 (MCF7; [3]) | IC50 (A549; [4]) |
| --- | --- | --- | --- | --- | --- | --- | --- | --- |
| CCOC(=O)C1C(c2ccc(OC)cc2)c2oc(CO)cc(=O)c2OC1(O)C(F)(F)F (racemic) | Not Active | Not Active | Not Active | Not Active |  |  |  |  |
| CCOC(=O)C1C(c2ccc(F)cc2)c2c(c3ccccc3oc2=O)OC1(O)C(F)(F)F (racemic) | Not Active |  |  |  | 11 µM | 11.3 µM | 7.67 µM |  |
| CCOC(=O)C1C(c2ccc(O)cc2)c2c(c3cc(F)ccc3oc2=O)OC1(O)C(F)(F)F (racemic) |  |  |  |  | 11.5 µM | 6.61 µM | 6.54 µM | 33.9 µM |
| CCOC(=O)C1C(c2ccc([N+](=O)[O-])cc2)c2c(c3cc(F)ccc3oc2=O)OC1(O)C(F)(F)F (racemic) | Not Active | Not Active | Not Active | Not Active |  |  |  |  |
| CCOC(=O)C1C(c2ccc(O)cc2)c2oc(CO)cc(=O)c2OC1(O)C(F)(F)F (racemic) | Not Active | Not Active | Not Active | Not Active |  |  |  |  |
| CCOC(=O)C1C(c2ccc(O)cc2)c2c(c3ccccc3oc2=O)OC1(O)C(F)(F)F (racemic) | Not Active | Not Active | Not Active | Not Active |  |  |  |  |
| CCOC(=O)C1C(c2cccnc2)c2c(c3ccccc3oc2=O)OC1(O)C(F)(F)F (racemic) | Not Active | Not Active | Not Active | Not Active |  |  |  |  |
| CCOC(=O)C1C(c2ccc(O)c(OC)c2)c2c(c3ccccc3oc2=O)OC1(O)C(F)(F)F (racemic) | Not Active | Not Active | Not Active | Not Active |  |  |  |  |
| CCOC(=O)C1C(c2ccc(C)cc2)c2oc(CO)cc(=O)c2OC1(O)C(F)(F)F (racemic) | Not Active | Not Active | Not Active | Not Active |  |  |  |  |
| COc1cccc2c1C(=O)c1c(O)c3c(c(O)c1C2=O)C[C@@](O)(C(=O)CO)C[C@@H]3O[C@H]1C[C@H](N)[C@H](O)[C@H](C)O1 [DOXORUBICIN] |  |  |  |  | < 1 µM | < 1 µM |  |  |
| CCOC(=O)C1C(c2ccc(OC)cc2)c2c(c3ccccc3oc2=O)OC1(O)C(F)(F)F (racemic) |  |  |  |  | 11.2 µM | 2.2 µM | 71.7 µM | 82.4 µM |
| CCOC(=O)C1C(c2ccc(OC)c(OC)c2)c2c(c3ccccc3oc2=O)OC1(O)C(F)(F)F (racemic) |  |  |  |  | 87 µM | 7.71 µM | 53.9 µM | 34.3 µM |
| CCOC(=O)C1C(c2ccc(C(C)C)cc2)c2c(c3ccccc3oc2=O)OC1(O)C(F)(F)F (racemic) | Not Active | Not Active | Not Active | Not Active |  |  |  |  |
| CCOC(=O)C1C(c2ccc(F)cc2)c2c(c3cc(F)ccc3oc2=O)OC1(O)C(F)(F)F (racemic) | Not Active | Not Active | Not Active | Not Active |  |  |  |  |
| CCOC(=O)C1C(c2ccc(C#N)cc2)c2c(c3cc(F)ccc3oc2=O)OC1(O)C(F)(F)F (racemic) | Not Active | Not Active | Not Active | Not Active |  |  |  |  |
| CCOC(=O)C1C(c2ccc(C#N)cc2)c2c(c3ccccc3oc2=O)OC1(O)C(F)(F)F (racemic) | Not Active | Not Active | Not Active | Not Active |  |  |  |  |
